Rows were chosen to be rich in hits. Some 2.9% of all compounds tested hit in one or more screens of this group.
GalR3 antagonist – antagonists of human GalR3. inhibition, % at 3 µM. hit rate 0.44% among 360,000. HEK293 GalR3-CNG cAMP membrane potential fluorescence; galR3 body fused to GalR1 C-terminus;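 active means inhibition above the screen-wide average plus 3 SD, cut at about 13% in these data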;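 further: forskolin and galanin both at EC90 stimulate the cells; cAMP rise reported by CNG channel membrane potential dye signal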
Target sequence (O60755 1-299 limits assumed): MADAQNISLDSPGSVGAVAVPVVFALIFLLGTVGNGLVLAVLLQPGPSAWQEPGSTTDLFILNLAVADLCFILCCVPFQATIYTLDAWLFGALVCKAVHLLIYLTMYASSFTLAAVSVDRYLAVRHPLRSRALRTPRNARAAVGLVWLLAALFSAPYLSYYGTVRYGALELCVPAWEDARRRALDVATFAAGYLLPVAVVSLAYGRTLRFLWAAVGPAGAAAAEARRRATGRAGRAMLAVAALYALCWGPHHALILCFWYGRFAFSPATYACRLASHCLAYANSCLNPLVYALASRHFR
MC4R barr agon – activates human MC4R beta-arrestin recruitment. P32245. U2OS MC4R beta-arrestin complementation, luminescence; percent of melanotan II response, DMSO zero. activation, % at 8.9 µM. hit rate 0.98% among 360,000;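 active means activation above a per-plate cutoff, the mean activation of sample wells on that plate plus 3 SD, cut at about 8% in these data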
Target sequence (P32245 whole entry, looked up): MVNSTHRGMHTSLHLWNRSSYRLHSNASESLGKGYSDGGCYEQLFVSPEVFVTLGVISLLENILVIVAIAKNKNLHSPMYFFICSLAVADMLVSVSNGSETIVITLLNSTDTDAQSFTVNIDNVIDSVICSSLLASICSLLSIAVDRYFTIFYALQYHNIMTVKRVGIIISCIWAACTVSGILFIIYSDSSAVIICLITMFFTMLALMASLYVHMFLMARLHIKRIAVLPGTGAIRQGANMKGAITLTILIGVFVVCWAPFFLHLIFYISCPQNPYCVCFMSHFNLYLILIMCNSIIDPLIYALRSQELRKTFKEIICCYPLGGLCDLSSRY
MC4R antagonist – blocks human MC4R cAMP signaling; MC4R-expressing cells, MTII-stimulated cAMP, LANCE TR-FRET; P32245; hit rate 0.48% among 360,000; AID 540295; inhibition, % at 6.5 µM;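 active means inhibition above its plate's cutoff, the mean of tested wells on that plate plus 3 SD, cut at about 29% in these data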
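System: U2OS cells stably expressing human melanocortin 4 receptor (MC4R). Reagent: Melanotan II challenge after compound preincubation. Doses: 6.5 µM. Times: 30-min compound, 1-h challenge, 1-h detection, room temperature. Measured by: TR-FRET with Eu-cAMP and labeled anti-cAMP, 671 nm. Replicates: singlicate.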
Efflux pump inh – blocks antifungal efflux pumps in multiplex yeast assay | S. cerevisiae Candida pump triplex, Nile Red efflux | inhibition, % at 10 µM | hit rate 0.44% among 330,000 | AID 485275;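 active means plate passing quality check with inhibition over a set limit, or well fluorescence over plate mean plus 4 SD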;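 further: Nile Red retained in pooled yeast measured as flow cytometry median fluorescence; higher means more Nile Red kept so more efflux inhibition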
TAG inh – triacylglycerol accumulation inhibition; H9c2 cells, Nile Red lipid (TAG) fluorescence; cells loaded with 200 µM oleic acid; inhibition, % at 12.5 µM; AID 651582; hit rate 0.66% among 230,000;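 active means pattern-corrected inhibition of lipid staining of at least 50% with the nuclear-stain viability signal not falling by more than 50%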
Calb FLC – C. albicans growth modulation with fluconazole; C. albicans CaCi-2 + fluconazole, Alamar Blue growth, 48 h; growth inhibition, % (no concentration beside the values); hit rate 0.57% among 300,000; AID 1979;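 active means growth inhibition above about 58% in most replicates, limit read from the data, passing the limit was not always enough; inconclusive means exactly half the replicates above a set limit; inactive means most replicates below a set limit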;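 further: all wells also contain fluconazole at 8 µg/ml as a sub-toxic cotreatment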
A number is an active result; . = inactive; ? = inconclusive; / = no result shown; ! = a repeat was not active.

SMILES | GalR3 antagonist | MC4R barr agon | MC4R antagonist | Efflux pump inh | TAG inh | Calb FLC
Oc1[nH]c2ccccc2c1N=NC(=S)N1CCOCC1 | / | . | . | . | . | .
COc1ccc(/C=C/C(=O)Nc2cccc(S(=O)(=O)NC3=NCCCCC3)c2)cc1OC | . | . | . | . | . | /
COc1ccccc1NS(=O)(=O)c1cccc(C(=O)NC2CCN(Cc3ccccc3)CC2)c1 | / | . | . | . | . | .
CCOC(=O)c1c(NC(=O)CN2CCN(C(=O)c3ccco3)CC2)sc2c1CCCC2 | . | . | . | . | . | 103
Cc1cccc(N=Nc2ccc(O)c3ncccc23)c1 | . | . | . | . | 82.4 | .
Cc1ccccc1OCC(=O)NC(=S)Nc1ccc(S(=O)(=O)NC2CCCCC2)cc1 | . | . | . | . | . | .
CCC(=O)Nc1ccc(Cl)c(NC(=S)NC(=O)c2cc3ccccc3o2)c1 | . | 8.2 | . | . | / | .
Oc1cc(-c2cccnc2)cc2cccnc12 | . | . | . | . | 56.3 | /
CCCCn1nnnc1C(c1cc2ccccc2o1)N(C)Cc1ccc(Cl)cc1 (configuration not stated) | . | / | / | / | / | /
CN1CCN/C1=C(/C(Cl)=C(Cl)Cl)[N+](=O)[O-] | . | . | 35.5 | . | . | .
CCc1ccc(Nc2nc(N)nc(CSc3nnnn3-c3ccccc3)n2)cc1 | . | 8.5 | . | . | . | .
CC(OC(=O)c1c2c(nc3ccccc13)/C(=C\c1ccc3c(c1)OCO3)CCC2)C(=O)Nc1ccc(S(N)(=O)=O)cc1 (configuration not stated) | / | . | . | / | . | /
Cc1ccc(-n2sc3ccccc3c2=O)cc1S(=O)(=O)N1CCCCC1 | . | . | 53 | 2.4 | . | .
O=S(=O)(c1cccc2ccccc12)N1CCC2CC1c1cc(-c3ccc4c(c3)OCO4)ccc12 (configuration not stated) | . | / | / | / | / | /
CCCc1ccc(C(=O)NNc2ccc(F)cc2)cc1 | . | . | . | . | . | 76.6
Cc1ccc(C(=O)CSc2ncn[nH]2)cc1 | . | . | . | . | . | .
C/C=C/CSc1nc2c(c(=O)[nH]c(=O)n2C)n1Cc1ccc(C)cc1 | / | 8.9 | . | . | . | .
CCOC(=O)c1cn(-c2nc(-c3ccc(Cl)c(Cl)c3)cs2)c2c(F)c(N3CCOCC3)c(F)cc2c1=O | . | . | . | 1.6 | . | .
CSc1nnnn1-c1c(C)cccc1C | . | . | . | . | . | .
O=c1c2ccccc2sn1-c1cccc(Cl)c1 | . | . | . | / | . | /
CCC(=O)Nc1sc(Cc2ccccc2)c(C)c1C(N)=O | . | . | . | . | / | .
N#CCOc1ccccc1CNC[C@H]1O[C@@H](n2cnc3c(=O)[nH]c(N)nc32)[C@H](O)[C@@H]1O | . | / | / | / | / | /
Brc1ccc2nc(-c3ccc(CN4CCC(c5nc6ccccc6[nH]5)CC4)cc3)c(-c3ccccc3)nc2c1 | . | / | / | / | / | /
c1ccc(N=C2SCCCS2)cc1 | . | . | . | / | . | /
Cc1ccc(NC(=O)c2cc(C(C)(C)C)nn2Cc2ccccc2)cc1 | . | . | . | . | . | .
SMILES | GalR3 antagonist | MC4R barr agon | MC4R antagonist | Efflux pump inh | TAG inh | Calb FLC
CC(=O)Nc1cc2c(cc1Cl)-c1ccccc1C2O (configuration not stated) | . | . | . | / | . | /
O=C(COc1ccc(Cl)cc1Cl)N1CCCN(C(=O)COc2ccc(Cl)cc2Cl)CC1 | . | . | . | . | . | 93
O=[N+]([O-])c1ccc(O)c(P(=O)(c2ccccc2)c2ccccc2)c1 | . | . | . | . | / | 100
O=C(Nc1cccc(NC(=O)c2cccs2)c1)c1ccc([N+](=O)[O-])o1 | . | . | . | . | 61 | .
CC(C)NC(=O)OC[C@@H]1CSCCS(=O)(=O)N1 | . | / | / | / | / | /
Oc1ccccc1/C=N/n1c2ccccc2c2ccccc21 | . | 9.2 | . | . | / | .
O=C1OCCC1Sc1nc2ccccc2c(=O)n1Cc1ccc(F)cc1 (configuration not stated) | . | . | . | . | / | .
O=C(Nc1ccccc1Cl)c1ccc([N+](=O)[O-])o1 | . | . | . | . | / | 100
Cc1ccc(NC(=S)N(CCCN2CCCC2)Cc2cccn2Cc2ccc(Cl)cc2)cc1C | . | . | . | . | . | .
COC(=O)CSc1nc2ccc(NC(=O)CSc3nnnn3Cc3ccccc3)cc2s1 | . | . | . | . | . | .
O=[N+]([O-])C(=C1SCCS1)C(=C(Cl)Cl)N1CCCCC1 | . | . | . | . | . | .
O=C(c1cccc(Cl)c1)c1nn(-c2ccccc2)c(=O)cc1C(F)(F)F | . | 8.5 | . | . | . | .
CC(=O)Nc1ccc(CNc2ncnc3ccc(-c4c(C)noc4C)cc23)cc1 | . | . | . | . | 61.8 | /
CCC(=O)c1cc2c(cc1NC(=O)c1ccc(C)cc1)OCCO2 | . | . | . | . | / | .
Cc1[nH]c2ccccc2c1CC(=O)Nc1ccc(Nc2cccnc2)c(Br)c1 | . | / | / | / | / | /
NC(=O)Nc1ccc(Nc2ccccc2)cc1 | . | . | . | . | . | .
CC(C)c1ccc(OCC(O)CN2CCN(c3ccccc3)CC2)cc1 (configuration not stated) | . | 8.9! | . | . | . | .
CC(=O)Nc1ccccc1OCC(=O)NC(C)c1ccc(F)cc1 (configuration not stated) | . | . | . | . | / | .
CC(C)n1c(N2CCN(C(=O)Nc3ccc(Cl)cc3)CC2)nc2ccccc21 | . | . | . | . | . | 73.1
CC(C)n1c(=O)c2ccccc2n1CC(=O)N1CCOCC1 | . | / | / | / | / | /
O=C(NC(c1ccc(Cl)cc1)c1ccsc1)C1CCN(CCOc2ccc(Cl)cc2)CC1 (configuration not stated) | . | . | . | / | . | /
CC(=O)Nc1ccc(Nc2nc(C(F)(F)F)nc3c2nnn3Cc2ccccc2Cl)cc1 | . | 8.9 | . | . | / | .
CCCOc1ccc(C(=O)NC(=S)N2CCN(c3ncc4c(=O)c(C(=O)O)cn(CC)c4n3)CC2)cc1 | . | . | . | / | . | /
COc1ccc(NC2=Nc3ccccc3N3C2=Nc2c(c(C)nn2-c2ccc(C)cc2)C3c2cccnc2)cc1 (configuration not stated) | . | . | . | . | / | 119
O=Cc1cc(N=Nc2ccccc2Cl)ccc1O | . | . | . | . | . | 85.6
O=C(c1cnc(Cc2c[nH]c3ccccc23)c(I)c1)N1CCOCC1 | . | . | . | / | . | /
O=C(OCn1ncc(Br)c(Br)c1=O)c1ccc(F)cc1 | / | . | 47 | . | . | .
COc1cc(OC)cc(C(=O)NNC(=O)c2cc3ccccc3cc2O)c1 | . | . | . | . | / | 81
CCc1ccc(-c2nc(CN3CCC(C(=O)N4CCN(c5ccccc5)CC4)CC3)c(C)o2)cc1 | . | 9.5 | . | . | . | ?
Cc1ccc(NC(=O)[C@@H]2O[C@H](CO)[C@@H](O)[C@H]2O)cc1C(F)(F)F | . | . | . | / | . | /
